Bioassay records deposited in PubChem by several laboratories.
PostGolgi ctrl = growth inhibition of yeast control strain, primary screen, counter-screen for post-Golgi transport modulator project; efflux-deficient yeast background strain, growth absorbance A615, 16 h; inhibition, % at 10 µM; 98,000 compounds, 5% hits; AID 738, 2007
PLK1 inh = human PLK1 kinase inhibitors, primary screen, biochemical, TR-FRET; AID 619, 2007; inhibition, % at 10 µM; recombinant PLK1 kinase, TR-FRET peptide phosphorylation; Serine/threonine-protein kinase PLK1 (Homo sapiens), P53350; 97,000 compounds, 0.53% hits;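 active means inhibition of 50% or more in the single-concentration screen; inactive means inhibition below 50%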;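 further: 0% = DMSO max control and 100% = H-89 dihydrochloride min control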
HIV Rev-RRE inh = HIV-1 Rev-RRE binding inhibitors, primary screen, biochemical, FRET, protein-RNA interaction | P05866 | Rev peptide-RRE RNA binding | inhibition, % at 8 µM | 97,000 compounds, 0.79% hits | AID 704, 2007;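 active means inhibition above the screen-wide mean plus 3 SD, cut at about 35% in these data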;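 further: 0% = median DMSO wells and 100% = median Neomycin B control wells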
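assay system = Cy5-tagged RRE RNA duplex with fluorescein-tagged Rev peptide | incubation = 5 + 15 min at 25 °C | also added = labelled Rev peptide | measure = % inhibition of FRET ratio versus controls | benchmarks = DMSO wells as 0% and neomycin B wells as 100% inhibition | measured by = FRET fluorescence readout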
EphB4 ephrin blk = EphB4-ephrin-B2 interaction antagonists, primary screen, biochemical, TNYL-RAW peptide probe, fluorescence polarization; Ephrin type-B receptor 4 (Homo sapiens), P54760; EphB4 LBD / TNYL-RAW-Alexa532 peptide; inhibition, % at 7 µM; 97,000 compounds, 0.15% hits; AID 720, 2007;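 active means inhibition above the screen-wide mean inhibition plus 3 SD, cut at about 15% in these data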;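 further: 0% = DMSO wells and 100% = excess unlabeled TNYL-RAW peptide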
PLK1 PBD inh = Plk1 polo box domain binding inhibitors, primary screen, biochemical, fluorescence polarization | inhibition, %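 (tested at about 20 µM)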 | 97,000 compounds, 0.13% hits | AID 693, 2007 | Serine/threonine-protein kinase PLK1 (Homo sapiens), P53350 | Plk1 PBD phosphopeptide binding; in the data active means inhibition above about 34%, passing the limit was not always enough
PostGolgi yeast = phenotypic screen on post-Golgi transport, primary screen | post-Golgi transport phenotypic cell assay | inhibition, % at 10 µM | 98,000 compounds, 0.9% hits | AID 739, 2007;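 further: yeast cells grown in 1536-well plates; yeast grown about 18 h at 30C before absorbance read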
* marks the source's active call; other numbers are inactive results; x = no result shown; [ ] = dose if it differs, or a comment. Sampled rows, rich in hits. Any-hit rate of the full collection: about 6.4%. Unless noted, no stated cut-off is given here; in the data, active means inhibition above about 30%; inactive means the rest.

SMILES	PostGolgi ctrl	PLK1 inh	HIV Rev-RRE inh	EphB4 ephrin blk	PLK1 PBD inh	PostGolgi yeast
O=C(NC(=S)Nc1ccccc1)c1csnn1	-5	-13	4	-2	0	-3
O=C(CSc1ncn(-c2ccccc2)n1)Nc1nccs1	10	11	8	5	-12	-4
Cc1ccc(-c2nc3cc(NS(=O)(=O)c4ccc(C)cc4)ccc3o2)cc1	59*	-10	9	0	-2	14
O=C(c1ccco1)n1nc(-c2ccccc2)nc1NCc1ccco1	9	-14	3	-5	-7	16
Cc1cc(NC(=O)c2cnn3cccnc23)nn1CC(=O)Nc1cccnc1	8	1	8	3	-3	-2
CCNc1nc(NC(C)(C)C)nc(N(C#N)CC)n1	17	-2	0	2	-28	-1
Cc1cc(C2C(C#N)=C(N)SC(N)=C2C#N)c(C)s1	-1	24	83*[fluorescence artefact?]	-5	-54	9
CN1CCN(c2nc(C#N)cc(-c3ccccc3)n2)CC1	12	-7	8	5	-15	-4
CN(CC(=O)Nc1ccncc1)S(=O)(=O)c1ccc(Cl)cc1	-1	x	x	x	x	-5
CCN(CC)c1ccc(N=Cc2ccc(N(CC)CC)cc2O)cc1	2	-7	96*[fluorescence artefact?]	-3	-67	-2
Cc1ccccc1Cn1cnc2c([N+](=O)[O-])c(C)c(C)cc21	40*	-5	14	2	-5	14
Cc1ccc(C)n1CCN1CCN(CC(=O)Nc2ccc(S(N)(=O)=O)cc2)CC1	37*	1	4	-3	10	-2
CCOc1cc(S(=O)(=O)Nc2ccc(CC)cc2)ccc1Cl	41*	-5	21	-9	1	-8
C(=N\n1cnnc1)/c1nc2ccccc2[nH]1	12	-12	7	-3	-8	-2
CCOc1ccc(C2=C(C=Nc3c(C)n(C)n(-c4ccccc4)c3=O)C(c3ccc(F)cc3)c3ccccc3O2)cc1 (centres undefined)	-5	-5	3	2	5	0
Cc1cc(C)c2c(n1)nn1c(N3CCN(c4ccccc4C)CC3)cc(C)nc21	x	-10	13	-5	7	x
COC(=O)CSc1nc2ccc(NC(=O)CSc3nnnn3Cc3ccccc3)cc2s1	36*	4	-8	9	7	10
Cc1cccc(CN2CCC(CNC(=O)CCNC(=O)Cn3ccc4ccccc4c3=O)CC2)c1	-3	1	-2	-5	-2	0
Cc1cc(C(=O)COC(=O)c2ccccc2O)c(C)n1Cc1cccs1	3	-9	3	-5	-1	-4
COc1ccc2c(c1)-c1c(sn(-c3ccc(OC)c(OC)c3)c1=S)C(C)(C)N2	38*	-4	1	-3	32	-7
CN(C(=O)c1ccco1)c1nc2c(s1)CCCC2	16	6	5	5	-14	2
CCCCCCc1ccc(-c2ncc(N)cn2)cc1	32*	-6	6	-2	-10	-1
COc1ccc(N(CC(=O)Nc2nc3ccc(C)cc3s2)S(=O)(=O)c2c(C)nn(C)c2C)cc1	32*	-11	1	-5	-6	-1
CC1(C)Cc2cccc(OCC(=O)Nc3cc(C(F)(F)F)ccc3N3CCOCC3)c2O1	8	-33	11	-5	-2	11
O=c1c2ccccc2nc2n1CCS2	6	x	x	x	x	4
SMILES	PostGolgi ctrl	PLK1 inh	HIV Rev-RRE inh	EphB4 ephrin blk	PLK1 PBD inh	PostGolgi yeast
CNC(=S)NNC(=O)CCn1nc(C)c(Br)c1C	37*	-10	10	1	-4	-13
Cc1ccc(C(=O)Nc2ccc(S(=O)(=O)N3CCc4ccccc4C3)cc2)o1	48*	-10	20	0	12	1
CCOC(=O)c1sc(N/N=C/c2cccc(C)c2)nc1C	38*	-8	6	0	6	2
c1ccc(NCc2cccnc2)cc1	-4	-12	9	-2	-27	-1
COC(=O)CNC(=O)CSc1nc(N)cc(=O)[nH]1	31*	-13	3	-2	8	7
CCC(=O)c1ccc(OCC(O)CN2CCCCC2)cc1 (centres undefined)	-9	-8	-1	-2	-19	-2
